Laboratory results from ChEMBL document CHEMBL4038265, “Antiprotozoal Activity-Based Profiling of a Dichloromethane Extract from Anthemis nobilis Flowers” (J Nat Prod, 2017).

Legend:
Leishmania donovani = assay: Antiprotozoal activity against amastigote form of Leishmania donovani MHOM/ET/67/L82 after 72 hrs by Alamar Blue assay; format: functional; conditions: MHOM/ET/67/L82, 72 h
L6 = assay: Cytotoxicity against rat L6 cells after 72 hrs by Alamar Blue assay; format: cell-based; conditions: L6, 72 h
Outline: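 Rat L6 cytotoxicity IC50 values (μM) are averages of three independent assays.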

[1] = Selectivity index, ratio of IC50 for rat L6 cells to IC50 for bloodstream form of Trypanosoma brucei rhodesiense STIB900; format: toxicity; conditions: read-out: Ratio IC50
[2] = Selectivity index, ratio of IC50 for rat L6 cells to IC50 for Trypanosoma cruzi Tulahuen C4; format: toxicity; conditions: read-out: Ratio IC50
Plasmodium falciparum = assay: Antiprotozoal activity against erythrocytic stage of Plasmodium falciparum NF54 after 48 hrs by [3H]- hypoxanthine incorporation assay; format: functional
[3] = test system: Trypanosoma brucei rhodesiense; assay: Antiprotozoal activity against bloodstream form of Trypanosoma brucei rhodesiense STIB900 after 72 hrs by Alamar Blue assay; format: functional; conditions: STIB900, 72 h
[4] = Selectivity index, ratio of IC50 for rat L6 cells to IC50 for erythrocytic stage of Plasmodium falciparum NF54; format: toxicity; conditions: read-out: Ratio IC50
[5] = Selectivity index, ratio of IC50 for rat L6 cells to IC50 for amastigote form of Leishmania donovani MHOM/ET/67/L82; format: toxicity; conditions: read-out: Ratio IC50
Trypanosoma cruzi = assay: Antiprotozoal activity against Trypanosoma cruzi Tulahuen C4 infected in rat L6 cells after 96 hrs by beta-galactosidase reporter gene assay; format: functional, cell-based; conditions: Tulahuen C4, L6, 96 h

## C=C(C[C@H](OC(=O)/C(C)=C\C)[C@@H]1C(=C)C(=O)O[C@H]1/C=C(\C)C=O)C(C)=O
Leishmania donovani
  IC50: 0.38 µM
L6
  IC50: 1.8 µM
[1]
  selectivity ratio: 4.3
[2]
  selectivity ratio: 0.3
Plasmodium falciparum
  IC50: 2 µM
[3]
  IC50: 0.42 µM
[4]
  selectivity ratio: 0.9
[5]
  selectivity ratio: 4.7
Trypanosoma cruzi
  IC50: 5 µM

## C=C1C(=O)O[C@H]2/C=C(/C)[C@@H](O)C[C@H](O)C(=C)C[C@H](OC(=O)/C(C)=C\C)[C@@H]12
Leishmania donovani
  IC50: 13.2 µM
L6
  IC50: 5.1 µM
[1]
  selectivity ratio: 8.3
[2]
  selectivity ratio: 0.2
Plasmodium falciparum
  IC50: 7.8 µM
[3]
  IC50: 0.61 µM
[4]
  selectivity ratio: 0.6
[5]
  selectivity ratio: 0.4
Trypanosoma cruzi
  IC50: 29.3 µM

## C=C1C[C@H](OC(=O)/C(C)=C\C)[C@H]2C(=C)C(=O)O[C@H]2/C=C(/C)[C@@H](O)CC1=O
Leishmania donovani
  IC50: 0.5 µM
L6
  IC50: 1.5 µM
[1]
  selectivity ratio: 3.9
[2]
  selectivity ratio: 0.5
Plasmodium falciparum
  IC50: 1.9 µM
[3]
  IC50: 0.4 µM
[4]
  selectivity ratio: 0.8
[5]
  selectivity ratio: 3.1
Trypanosoma cruzi
  IC50: 2.8 µM

## C=C1C(=O)O[C@H]2/C=C(/C)[C@@H](O)C[C@@H](O)/C(C)=C\[C@H](OC(=O)/C(C)=C\C)[C@@H]12
Leishmania donovani
  IC50: 8.4 µM
L6
  IC50: 5.3 µM
[1]
  selectivity ratio: 3.9
[2]
  selectivity ratio: 0.2
Plasmodium falciparum
  IC50: 9.6 µM
[3]
  IC50: 1.4 µM
[4]
  selectivity ratio: 0.5
[5]
  selectivity ratio: 0.6
Trypanosoma cruzi
  IC50: 26.1 µM

## C=C1C(=O)O[C@H]2/C=C(/C)[C@@H](O)C/C=C(\C=O)C[C@H](OC(=O)/C(C)=C\C)[C@@H]12
Leishmania donovani
  IC50: 1.6 µM
L6
  IC50: 1.8 µM
[1]
  selectivity ratio: 3.9
[2]
  selectivity ratio: 0.2
Plasmodium falciparum
  IC50: 1.9 µM
[3]
  IC50: 0.4 µM
[4]
  selectivity ratio: 0.9
[5]
  selectivity ratio: 1.1
Trypanosoma cruzi
  IC50: 9.8 µM

## C=C1C(=O)O[C@H]2/C=C(/C)[C@@H](O)C[C@H](O)C(=C)C[C@H](OC(=O)/C(C)=C/C)[C@@H]12
Leishmania donovani
  IC50: 5.3 µM
L6
  IC50: 5.1 µM
[1]
  selectivity ratio: 14.1
[2]
  selectivity ratio: 0.2
Plasmodium falciparum
  IC50: 6.2 µM
[3]
  IC50: 0.36 µM
[4]
  selectivity ratio: 0.8
[5]
  selectivity ratio: 1
Trypanosoma cruzi
  IC50: 26.7 µM

## C=C1C(=O)O[C@@H]2/C=C(/C)[C@@H]3C[C@H](O)[C@@](CO)(C[C@H](OC(=O)/C(C)=C\C)[C@@H]12)O3
Leishmania donovani
  IC50: 9.8 µM
L6
  IC50: 5.1 µM
[1]
  selectivity ratio: 63.1
[2]
  selectivity ratio: 0.1
Plasmodium falciparum
  IC50: 4.7 µM
[3]
  IC50: 0.08 µM
[4]
  selectivity ratio: 1.1
[5]
  selectivity ratio: 0.5
Trypanosoma cruzi
  IC50: 37.3 µM

## C=C(C)C(=O)O[C@H]1C/C(C)=C/C[C@H](O)/C(C)=C\[C@@H]2OC(=O)C(=C)[C@@H]21
L6
  IC50: 28.2 µM
[1]
  selectivity ratio: 6.1
[2]
  selectivity ratio: 6.1
[3]
  IC50: 4.6 µM
Trypanosoma cruzi
  IC50: 4.2 µM

## C=C1C(=O)O[C@H]2/C=C(/C)[C@@H](O)C[C@@H]3O[C@]3(C)C[C@H](OC(=O)/C(C)=C/C)[C@@H]12
Leishmania donovani
  IC50: 2.7 µM
L6
  IC50: 5.3 µM
[1]
  selectivity ratio: 4.5
[2]
  selectivity ratio: 0.7
Plasmodium falciparum
  IC50: 3 µM
[3]
  IC50: 1.2 µM
[4]
  selectivity ratio: 1.8
[5]
  selectivity ratio: 1.9
Trypanosoma cruzi
  IC50: 7.3 µM

## C=C1C(=O)O[C@H]2/C=C(/C)[C@H](O)C[C@H](O)C(=C)C[C@H](OC(=O)/C(C)=C\C)[C@@H]12
Leishmania donovani
  IC50: 23 µM
L6
  IC50: 7.3 µM
[1]
  selectivity ratio: 8.3
[2]
  selectivity ratio: 0.2
Plasmodium falciparum
  IC50: 7.9 µM
[3]
  IC50: 0.88 µM
[4]
  selectivity ratio: 0.9
[5]
  selectivity ratio: 0.3
Trypanosoma cruzi
  IC50: 31.1 µM

## C=C1C(=O)O[C@H]2[C@H]1[C@@H](OC(=O)/C(C)=C\C)CC(=C)[C@@H]1C=C[C@@](C)(O)[C@H]21
Leishmania donovani
  IC50: 0.8 µM
L6
  IC50: 5.8 µM
[1]
  selectivity ratio: 4.4
[2]
  selectivity ratio: 0.6
Plasmodium falciparum
  IC50: 8.5 µM
[3]
  IC50: 1.3 µM
[4]
  selectivity ratio: 0.68
[5]
  selectivity ratio: 7.2
Trypanosoma cruzi
  IC50: 10.9 µM

## C=C1C(=O)O[C@@H](/C=C(\C)C=O)[C@@H]1[C@H](/C=C(/C)C(C)=O)OC(=O)/C(C)=C\C
Leishmania donovani
  IC50: 0.5 µM
L6
  IC50: 5.2 µM
[1]
  selectivity ratio: 4.3
[2]
  selectivity ratio: 0.5
Plasmodium falciparum
  IC50: 2.2 µM
[3]
  IC50: 1.2 µM
[4]
  selectivity ratio: 2.3
[5]
  selectivity ratio: 11.2
Trypanosoma cruzi
  IC50: 11.3 µM

## C=C1C(=O)O[C@H]2/C=C(/C)[C@@H](O)C/C=C(\C)C[C@H](OC(=O)/C(C)=C\C)[C@@H]12
Leishmania donovani
  IC50: 2.7 µM
L6
  IC50: 4.9 µM
[1]
  selectivity ratio: 2.4
[2]
  selectivity ratio: 0.4
Plasmodium falciparum
  IC50: 3.1 µM
[3]
  IC50: 2.1 µM
[4]
  selectivity ratio: 1.6
[5]
  selectivity ratio: 1.8
Trypanosoma cruzi
  IC50: 11.3 µM

## O=C(Cn1ccnc1[N+](=O)[O-])NCc1ccccc1 [BENZNIDAZOLE]
Trypanosoma cruzi
  IC50: 2 µM

## CCCCCCCCCCCCCCCCOP(=O)([O-])OCC[N+](C)(C)C [MILTEFOSINE]
Leishmania donovani
  IC50: 0.13 µM

## COc1cc([C@@H]2c3cc4c(cc3[C@H](O)[C@H]3COC(=O)[C@H]23)OCO4)cc(OC)c1OC [PODOFILOX]
L6
  IC50: 0.016 µM
